The source made the active and inactive calls. The rule behind the calls is not given here. Where a SMILES comes first, the peptide text is derived from it. Bridges are numbered along the chain shown (N, C = ends). Roman numbers before positions name the chains, in order. [ ]: non-standard residue; d: D form. The star is where a group is joined. 5TAMRA = CN(C)c1ccc2c(c1)Oc1cc(N(C)C)ccc1C21OC(=O)c2cc(C(=O)*)ccc21; Cha = N[C@@H](CC1CCCCC1)C(=O)O
Legend:
[1] = Drug localization in lysosomes of human HeLa cells expressing endosome markers at 100 nM incubated for 3 hrs by LysoTracker probe based analysis; assay type: ADME, subcellular, Lysosome; conditions: 0.1 µM
Procedure, shortened: (§1)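 HeLa cells expressing early-endosome GFP marker (16 h) given TAMRA-labelled peptide 100 nM for 3 h plus LysoTracker 50 nM; confocal imaging with Pearson correlation.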

Mus musculus [2] = test: Protection against colistin-induced nephrotoxicity in C57BL/6 mouse model assessed as appearance of cristae formation in mitochondria of kidney at 1 mg/kg, ip administered once every other day measured after 7 days by TEM analysis; assay type: functional, organism-based; conditions: time 7.0 day
Procedure, shortened: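 Male C57BL/6 mice, 7 weeks, given colistin 20 mg/kg sc daily for 7 days with peptide 1 mg/kg ip once every other day, n = 5 per group; kidney mitochondria examined by TEM.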

Mus musculus [3] = test: Protection against […] C57BL/6 mouse model assessed as decrease in NGAL level at 1 mg/kg, ip administered thrice a week prior to induction of bilateral ischemia-reperfusion injury measured after 6 days by Western blot analysis; assay type: functional, organism-based; conditions: time 6.0 day
Mus musculus [4] = test: Protection against […] C57BL/6 mouse model assessed as reduction in serum creatinine level at 1 mg/kg, ip administered thrice a week prior to induction of bilateral ischemia-reperfusion injury measured after 6 days; assay type: functional, organism-based; conditions: time 6.0 day
Epithelial cell [5] = test: Reversal of H2O2-induced mitochondrial dysfunction in human tubular epithelial cells assessed as increase in ECAR level measured for 40 to 60 mins by Seahorse assay; assay type: functional, cell-based; conditions: dose 10-50 nM, time 40-60 min
Procedure, shortened: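 hTECs were exposed to H2O2 with peptide at 10 or 50 nM (n = 6 per group), then run on a Seahorse XFe96. OCR was read after sequential 2 μM oligomycin, 1 μM FCCP, and 0.5 μM rotenone/antimycin A. ECAR was read after 10 mM glucose, 1 μM oligomycin and 50 mM 2-DG. Glycolytic proton efflux rate was taken as glycoATP production rate.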

Mus musculus [6] = test: Protection against colistin-induced nephrotoxicity in C57BL/6 mouse model assessed as reduction in acute tubular necrosis at 1 mg/kg, ip administered once every other day measured after 7 days by […] analysis; assay type: functional, organism-based; conditions: time 7.0 day
Procedure, shortened: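 Male C57BL/6 mice, 7 weeks: colistin 20 mg/kg sc daily for 7 days, peptide 1 mg/kg ip once every other day, n = 5 per group. Day-7 kidney sections, citrate antigen retrieval, immunohistochemistry with HRP polymer secondary and hematoxylin counterstain; PAS and Masson's trichrome for damage.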

Lipid bilayer = test: Binding affinity to cardiolipin-rich POPC/POPE by SPR analysis
HeLa [7] = test: Inhibition of H2O2-induced intracellular ROS level in human HeLa cells at EC50 incubated for […] followed by H2O2 addition measured for 10 mins by H2DCFDA probe based analysis; assay type: functional, cell-based; conditions: time 220.0 min
HeLa [8] = test: Reversal of H2O2-induced mitochondrial damage in human HeLa cells assessed as formation of long cristae at 50 to 100 nM preincubated for 2 hrs followed by H2O2 addition for 2 hrs by TEM analysis; assay type: functional, cell-based; conditions: dose 50-100 nM, time 4.0 hrs
Procedure, shortened: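 HeLa cells were pretreated with 50 or 100 nM peptide for 2 h, then exposed to 0.5 mM H2O2 for 2 h. They were fixed in Karnovsky's fixative (pH 7.2), postfixed in osmium, embedded in Spurr's resin and stained with uranyl acetate/lead citrate for TEM. Cristae longer than 0.5 μm were counted from at least 50 mitochondrial images.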

Mus musculus [9] = test: Protection against […] C57BL/6 mouse model assessed as increase in SOD-1 mRNA level at 1 mg/kg, ip administered thrice a week prior to induction of bilateral ischemia-reperfusion injury measured after 6 days by qPCR analysis; assay type: functional, organism-based; conditions: time 6.0 day
Mus musculus [10] = test: Protection against […] C57BL/6 mouse model assessed as increase in IL-10 mRNA level at 1 mg/kg, ip administered thrice a week prior to induction of bilateral ischemia-reperfusion injury measured after 6 days by qPCR analysis; assay type: functional, organism-based; conditions: time 6.0 day
Mus musculus [11] = test: Protection against […] C57BL/6 mouse model assessed as increase in SOD-1 level at 1 mg/kg, ip administered thrice a week prior to induction of bilateral ischemia-reperfusion injury measured after 6 days by IHC analysis; assay type: functional, organism-based; conditions: time 6.0 day
[12] = Drug localization in cytosol of human HeLa cells at 100 nM incubated for 3 hrs in presence of CCCP by NAO probe based analysis; assay type: ADME, subcellular; conditions: 0.1 µM
Procedure, shortened: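 HeLa cells given TAMRA-labelled peptide 100 nM for 3 h and cardiolipin stained with NAO (100 nM, 1 h), with or without 20 μM CCCP for 30 min; LysoTracker 50 nM. Confocal images, Pearson r from five independent images (63×) per condition.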

Mus musculus [13] = test: Protection against […] C57BL/6 mouse model assessed as decrease in cyt C level at 1 mg/kg, ip administered thrice a week prior to induction of bilateral ischemia-reperfusion injury measured after 6 days by IHC analysis; assay type: functional, organism-based; conditions: time 6.0 day
Mus musculus [14] = test: Protection against colistin-induced nephrotoxicity in C57BL/6 mouse model assessed as reduction in cyt C level at 1 mg/kg, ip administered once every other day measured after 7 days by IHC analysis; assay type: functional, organism-based; conditions: time 7.0 day
Procedure, shortened: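 Seven-week-old male C57BL/6 mice got colistin 20 mg/kg SC daily for 7 days plus peptide 1 mg/kg intraperitoneally every other day; groups of n = 5 (control, colistin, colistin + peptide). Kidneys were taken at day 7. Cytochrome C was detected by immunohistochemistry (citrate antigen retrieval, HRP-polymer detection, hematoxylin counterstain). Sections were also stained with PAS and Masson's trichrome to score histologic damage and fibrosis.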

Mus musculus [15] = test: Protection against colistin-induced nephrotoxicity in C57BL/6 mouse model assessed as reduction in blood BUN level at 1 mg/kg, ip administered once every other day measured upto 7 days; assay type: functional, organism-based; conditions: time <= 7.0 day
Procedure, shortened: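 Male C57BL/6 mice, 7 weeks: colistin 20 mg/kg sc daily for 7 days, peptide 1 mg/kg ip every other day, n = 5 per group. BUN by autoanalyzer and creatinine by modified Jaffe reaction after 7 days; mean ± SEM.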

Mus musculus [16] = test: Protection against […] C57BL/6 mouse model assessed as increase in ATP6 mRNA level at 1 mg/kg, ip administered thrice a week prior to induction of bilateral ischemia-reperfusion injury measured after 6 days by qPCR analysis; assay type: functional, organism-based; conditions: time 6.0 day
[17] = Drug uptake in mitochondria of human HeLa cells transfected with Drp1-eGFP at 100 nM incubated for 3 hrs by confocal microscopy; assay type: ADME; conditions: 0.1 µM
[18] = Drug localization in H2O2-damaged mitochondria of human tubular epithelial cells pretreated for 3 hrs followed by H2O2 addition measured after 30 mins by fluorescence based analysis; assay type: ADME; conditions: epithelial cell, time 3.5 hrs
HeLa [19] = test: Induction of antimycin A-reduced ATP production in human HeLa cells incubated for 3 hrs followed by antimycin A addition measured after 3 hrs by luminescence based analysis; assay type: functional, cell-based; conditions: dose 10-20 nM, time 6.0 hrs
Procedure, shortened: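 Cellular ATP measured by luminescence with an ATP detection kit after peptide pretreatment.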

[20] = Drug localization in endosomes of human HeLa cells expressing endosome markers at 100 nM incubated for 3 hrs by GFP based analysis; assay type: ADME, subcellular; conditions: 0.1 µM; procedure, shortened: as §1
Epithelial cell [21] = test: Induction of antimycin A-reduced ATP production in human tubular epithelial cells at 10 to 20 nM incubated for 3 hrs followed by antimycin A addition by fluorescene based analysis; assay type: functional; conditions: dose 10-20 nM

In the case of `CC(=O)N[C@@H](CC1CCCCC1)C(=O)N[C@H]1CSSC[C@@H](C(=O)N[C@@H](CCCNC(=N)N)C(N)=O)NC(=O)[C@H](CC2CCCCC2)NC(=O)[C@H](CCCNC(=N)N)NC(=O)[C@H](CCCNC(=N)N)NC(=O)[C@H](CC2CCCCC2)NC(=O)[C@H](CC(C)C)NC(=O)[C@H](CCCNC(=N)N)NC(=O)[C@@H](NC(=O)[C@H](CC2CCCCC2)NC(=O)c2ccc3c(c2)C(=O)OC32c3ccc(N(C)C)cc3Oc3cc(N(C)C)ccc32)CSSC[C@@H](C(=O)N[C@@H](CCCNC(=N)N)C(N)=O)NC(=O)[C@H](CC2CCCCC2)NC(=O)[C@H](CCCNC(=N)N)NC(=O)[C@H](CCCNC(=N)N)NC(=O)[C@H](CC2CCCCC2)NC(=O)[C@H](CC(C)C)NC(=O)[C@H](CCCNC(=N)N)NC1=O` (I: Ac-[Cha]CRL[Cha]RR[Cha]CR-NH2 / II: 5TAMRA-[Cha]CRL[Cha]RR[Cha]CR-NH2; disulfide I:2-II:9, I:9-II:2), the Drug uptake [1] is reported as “Active”, the Activity (Mus musculus [2]) is reported as “Active” and the Activity (Mus musculus [3]) is reported as “Active”. For the same molecule, the Activity (Mus musculus [4]) was “Active”, the Activity (Epithelial cell [5]) was “Dose-Dependent Effect” and the Activity (Mus musculus [6]) was “Active”. For the same molecule, the Activity (Lipid bilayer) was “Active”, the inhibition (HeLa [7]) was “Active” and the Activity (HeLa [8]) was “Active”. For the same molecule, the Activity (Mus musculus [9]) was “Active”, the Activity (Mus musculus [10]) was “Active” and the Activity (Mus musculus [11]) was “Active”. The Drug uptake [12] was “Active”, the Activity (Mus musculus [13]) was “Active” and the Activity (Mus musculus [14]) was “Active”. For the same molecule, the Activity (Mus musculus [15]) was “Active”, the Activity (Mus musculus [16]) was “Active” and the Drug uptake [17] was “Active”. For the same molecule, the Drug uptake [18] was “Active”, the Activity (HeLa [19]) was “Dose-Dependent Effect” and the Drug uptake [20] was “Not Active”. For the same molecule, the Activity (Epithelial cell [21]) was “Active”.

Reference: ChEMBL document CHEMBL5634162, “Cyclohexylalanine-Containing α-Helical Amphipathic Peptide Targets Cardiolipin, Rescuing Mitochondrial Dysfunction in Kidney Injury” (J Med Chem, 2024)
